Assay results published in ChEMBL document CHEMBL2331178, “Novel pyridinone derivatives as non-nucleoside reverse transcriptase inhibitors (NNRTIs) with high potency against NNRTI-resistant HIV-1 strains” (J Med Chem, 2013).
pEC50, pIC50: −log10 of the molar value.

Columns and labels:
[1] = Selectivity index, ratio of CC50 for human MT4 cells to EC50 for Human immunodeficiency virus 1 A17 infected in human MT4 cells; type: toxicity, cell-based; details: read-out: Ratio CC50/EC50
[2] = test system: Human immunodeficiency virus 1; test: Antiviral activity against Human immunodeficiency virus 1 SF33 infected in human TZM-bl cells assessed decrease in p24 level after 7 days by ELISA; type: functional, organism-based; details: Human immunodeficiency virus 1, SF33, TZM-bl, 168 h
[3] = biological target: Human immunodeficiency virus type 1 reverse transcriptase (Human immunodeficiency virus 1, UniProt Q72547); test: Inhibition of HIV1 reverse transcriptase after 1 hr by colorimetric assay
How it was run: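 Purified recombinant wild-type RT with poly(rA)/oligo(dT)16 template-primer and serial inhibitor concentrations. Incubated 1 h at 37 °C. Incorporated biotin detected with streptavidin-alkaline phosphatase and PNPP (30 min, 37 °C), read colorimetrically.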

[4] = Selectivity index, ratio of CC50 for human TZM-bl cells to EC50 for Human immunodeficiency virus 1 SF33 infected in human TZM-bl cells; type: toxicity, cell-based; details: read-out: Ratio CC50/EC50
[5] = Selectivity index, ratio of CC50 for human TZM-bl cells to EC50 for Human immunodeficiency virus 1 A17 infected in human TZM-bl cells; type: toxicity, cell-based; details: read-out: Ratio CC50/EC50
[6] = Cytotoxicity against human TZM-bl cells; type: cell-based
[7] = test system: Human immunodeficiency virus 1; test: Antiviral activity against NNRTI-resistant Human immunodeficiency virus 1 A17 double mutant infected in human TZM-bl cells assessed decrease in p24 level after 7 days by ELISA; type: functional, organism-based; details: Human immunodeficiency virus 1, A17, TZM-bl, 168 h
[8] = test system: Human immunodeficiency virus 1; test: Antiviral activity against Human immunodeficiency virus 1 SF33 infected in human MT4 cells assessed decrease in p24 level after 7 days by ELISA; type: functional, organism-based; details: Human immunodeficiency virus 1, SF33, MT4, 168 h
How it was run: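 MT4 cells (4×10^4/well) infected with 200 TCID50 of HIV-1 for 2 h at 37 °C, then serial dilutions of compound added. After 7 days at 37 °C, p24 measured in a commercial ELISA.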

[9] = Cytotoxicity against human MT4 cells after 3 days by XTT assay; type: cell-based
How it was run: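 Graded compound concentrations added to MT4 cells (5×10^4/well) for 3 days at 37 °C. CCK-8 reagent then added for 4 h at 37 °C to develop the XTT formazan product, and absorbance read at 450 nm. CC50 derived from percent cytotoxicity.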

[10] = Selectivity index, ratio of CC50 for human MT4 cells to EC50 for Human immunodeficiency virus 1 SF33 infected in human MT4 cells; type: toxicity, cell-based; details: read-out: Ratio CC50/EC50
[11] = test system: Human immunodeficiency virus 1; test: Antiviral activity against NNRTI-resistant Human immunodeficiency virus 1 A17 double mutant infected in human MT4 cells assessed decrease in p24 level after 7 days by ELISA; type: functional, organism-based; details: Human immunodeficiency virus 1, A17, MT4, 168 h
How it was run: (§1)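 MT4 cells (4×10^4/well) were infected with 200 TCID50 HIV-1 and held 2 h at 37 °C, then serially diluted compound was added. […] The K103N and Y181C viruses came from transfecting RT-mutant plasmids into 293T/17 cells.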

[12] = test system: Human immunodeficiency virus 1; test: Antiviral activity against NNRTI-resistant Human immunodeficiency virus 1 harboring reverse transcriptase K103N mutation infected in human TZM-bl cells assessed decrease in p24 level after 7 days by ELISA; type: functional, organism-based; details: Human immunodeficiency virus 1, TZM-bl, 168 h
[13] = test system: Human immunodeficiency virus 1; test: Antiviral activity against NNRTI-resistant Human immunodeficiency virus 1 harboring reverse transcriptase Y181C mutation infected in human TZM-bl cells assessed decrease in p24 level after 7 days by ELISA; type: functional, organism-based; details: Human immunodeficiency virus 1, TZM-bl, 168 h
[14] = test system: Human immunodeficiency virus 1; test: Antiviral activity against NNRTI-resistant Human immunodeficiency virus 1 harboring reverse transcriptase Y181C mutation infected in human MT4 cells assessed decrease in p24 level after 7 days by ELISA; type: functional, organism-based; details: Human immunodeficiency virus 1, MT4, 168 h; how it was run: as §1
[15] = test system: Human immunodeficiency virus 1; test: Antiviral activity against NNRTI-resistant Human immunodeficiency virus 1 harboring reverse transcriptase K103N mutation infected in human MT4 cells assessed decrease in p24 level after 7 days by ELISA; type: functional, organism-based; details: Human immunodeficiency virus 1, MT4, 168 h; how it was run: as §1
[16] = biological target: Human immunodeficiency virus type 1 reverse transcriptase (Human immunodeficiency virus 1) (UniProt Q72547); test: Ratio of TNK651 IC50 to compound IC50 for HIV1 reverse transcriptase
[17] = biological target: Human immunodeficiency virus type 1 reverse transcriptase (Human immunodeficiency virus 1) (UniProt Q72547); test: Ratio of nevirapine IC50 to compound IC50 for HIV1 reverse transcriptase

Row | Structure (SMILES) | pIC50 [3] | selectivity ratio [1] | pEC50 [2] | selectivity ratio [4] | selectivity ratio [5] | CC50 [6] | pEC50 [7] | pEC50 [8] | CC50 at 72 h [9] | selectivity ratio [10] | pEC50 [11] | other results
1 | CC(C)c1c(OC2CCCCC2C)cc(CCc2ccccc2)[nH]c1=O (mixture of isomers) | 8.00 | 73 | 7.44 | 3180 | 191 | 114000 nM | 6.22 | 8.15 | 201000 nM | 28800 | 5.56 | –
2 | Cc1ccnc2c1NC(=O)c1cccnc1N2C1CC1 [NEVIRAPINE] | – | – | 6.72 | – | – | 204000 nM | < 5.00 | – | – | – | < 5.00 | pEC50 [12]: < 5.00; pEC50 [13]: < 5.00; pEC50 [14]: < 5.00; pEC50 [15]: < 5.00
3 | CC1CCCCC1Oc1cc(CCc2ccccc2)[nH]c(=O)c1I (mixture of isomers) | 6.82 | > 1070 | 7.28 | > 5660 | 307 | > 300000 nM | 6.01 | 7.77 | > 300000 nM | > 17600 | 6.55 | pEC50 [12]: 7.00; pEC50 [13]: 6.53; pEC50 [14]: 6.77; pEC50 [15]: 7.77
4 | CC(C)c1c(OC2CCCCC2C)cc(Cc2ccc(Cl)cc2)[nH]c1=O (mixture of isomers) | 6.80 | 8 | 7.64 | 4720 | < 10 | 109000 nM | < 5.00 | 8.00 | 84000 nM | 8400 | 4.98 | –
5 | COc1ccc(Cc2cc(OC3CCCCC3C)c(C(C)C)c(=O)[nH]2)cc1 (mixture of isomers) | 7.48 | 155 | 8.30 | 26500 | < 13 | 132000 nM | < 5.00 | 8.22 | 74500 nM | 12400 | 6.32 | –
6 | CC(C)c1c(Cc2ccccc2)n(COCc2ccccc2)c(=O)[nH]c1=O | 7.06 | < 8 | 7.66 | 2990 | < 6 | 65800 nM | < 5.00 | – | – | – | < 5.00 | pEC50 [12]: < 5.00; pEC50 [13]: < 5.00; pEC50 [14]: < 5.00; pEC50 [15]: 5.62
7 | CC(C)c1c(O[C@H]2CCCC[C@H]2C)cc(CCc2ccccc2)[nH]c1=O (racemic) | 5.88 | < 8 | 6.87 | 1390 | < 18 | 189000 nM | < 5.00 | 7.17 | 87900 nM | 1290 | < 5.00 | –
8 | CC(C)c1c(OC2CCCCC2C)cc(Cc2ccc(F)cc2)[nH]c1=O (mixture of isomers) | 6.89 | < 6 | 7.59 | 2860 | < 7 | 74500 nM | < 5.00 | 7.64 | 64600 nM | 2810 | < 5.00 | –
9 | Cc1ccc(Cc2cc(OC3CCCCC3C)c(C(C)C)c(=O)[nH]2)cc1 (mixture of isomers) | 7.23 | < 11 | 7.24 | 1740 | < 9 | 99000 nM | < 5.00 | 8.22 | 112000 nM | 18700 | < 5.00 | –
10 | CC(C)c1c(O[C@H]2CCCC[C@@H]2C)cc(CCc2ccccc2)[nH]c1=O (racemic) | 8.52 | > 3330 | 8.05 | > 33300 | 2160 | > 300000 nM | 6.86 | 8.40 | > 300000 nM | > 75000 | 7.05 | pEC50 [12]: 7.12; Ratio IC50 [16]: 29; pEC50 [13]: 7.20; Ratio IC50 [17]: 1480; pEC50 [14]: 6.72; pEC50 [15]: 7.74
11 | CC1CCCCC1Oc1cc(CCc2ccccc2)[nH]c(=O)c1Br (mixture of isomers) | 6.19 | 23 | 7.04 | – | < 8 | 83100 nM | < 5.00 | 8.52 | 100000 nM | 33400 | 5.36 | –

More lines, main results first:

Row | pIC50 [3] | Structure (SMILES) | selectivity ratio [1] | pEC50 [2] | selectivity ratio [4] | selectivity ratio [5] | CC50 [6] | pEC50 [7] | pEC50 [8] | CC50 at 72 h [9] | selectivity ratio [10] | pEC50 [11] | other results
12 | 6.39 | CC(C)c1c(OC2CCCCC2C)cc(Cc2ccccc2)[nH]c1=O (mixture of isomers) | – | – | – | – | – | – | – | – | – | – | –
13 | 6.23 | CC1CCCCC1Oc1cc(Cc2ccccc2)[nH]c(=O)c1I (mixture of isomers) | – | – | – | – | – | – | – | – | – | – | –
14 | 4.48 | CCOC(=O)c1c(OC2CCC(C)CC2)cc(Cc2ccccc2)[nH]c1=O (mixture of isomers) | – | – | – | – | – | – | – | – | – | – | –
15 | 4.23 | CC1CCCCC1Oc1cc(Cc2ccccc2)[nH]c(=O)c1 (mixture of isomers) | – | – | – | – | – | – | – | – | – | – | –
16 | < 4.00 | CCOC(=O)c1c(OC2CCCCC2Cl)cc(Cc2ccccc2)[nH]c1=O (mixture of isomers) | – | – | – | – | – | – | – | – | – | – | –
17 | 5.92 | CC1CCCCC1Oc1cc(Cc2ccccc2)[nH]c(=O)c1Br (mixture of isomers) | – | – | – | – | – | – | – | – | – | – | –
18 | 4.13 | CCOC(=O)c1c(OC2CC(C)CC(C)C2)cc(Cc2ccccc2)[nH]c1=O (mixture of isomers) | – | – | – | – | – | – | – | – | – | – | –
19 | 5.28 | CCOC(=O)c1c(OC2CCCCC2C)cc(Cc2ccccc2)[nH]c1=O (mixture of isomers) | – | – | – | – | – | – | – | – | – | – | –
20 | 4.43 | CCOC(=O)c1c(OC2C(C)CCCC2C)cc(Cc2ccccc2)[nH]c1=O (mixture of isomers) | – | – | – | – | – | – | – | – | – | – | –
21 | < 4.00 | CCOC(=O)c1c(OC2CCCC2)cc(Cc2ccccc2)[nH]c1=O | – | – | – | – | – | – | – | – | – | – | –
22 | 4.70 | CCOC(=O)c1c(OC2CCCC(C)C2)cc(Cc2ccccc2)[nH]c1=O (mixture of isomers) | – | – | – | – | – | – | – | – | – | – | –
23 | < 4.00 | CCOC(=O)c1c(OC2CCCCC2C)cc(CCc2ccccc2)[nH]c1=O (mixture of isomers) | – | – | – | – | – | – | – | – | – | – | –
24 | 4.09 | CCOC(=O)c1c(OC2CCCCC2)cc(Cc2ccccc2)[nH]c1=O | – | – | – | – | – | – | – | – | – | – | –
25 | < 4.00 | CCOC(=O)c1c(OC2CCCCCC2)cc(Cc2ccccc2)[nH]c1=O | – | – | – | – | – | – | – | – | – | – | –
26 | < 4.00 | CCOC(=O)c1c(OC2CC(C)CC(C)(C)C2)cc(Cc2ccccc2)[nH]c1=O (mixture of isomers) | – | – | – | – | – | – | – | – | – | – | –
